≈ marks a conversion by molar mass, not a printed value.
Tests used:
Candida parapsilosis = assay: Antifungal activity against Candida parapsilosis clinical isolates assessed as inhibition of microbial growth incubated for 24 hrs by broth microdilution method; type: functional; conditions: Lodderomyces parapsilosis
Procedure, shortened: (§1)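 Twenty-two clinical Candida isolates (8 C. albicans, 4 C. glabrata, 3 C. tropicalis, 3 C. krusei, 2 C. parapsilosis, 2 C. sake) were identified by colony morphology and biochemistry and subcultured at 35 °C for purity. Compounds were dissolved in DMSO and tested by broth microdilution in Sabouraud dextrose broth per NCCLS/CLSI/EUCAST guidance. Values are geometric mean MIC per species (µg/mL).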

Candida tropicalis = assay: Antifungal activity against Candida tropicalis clinical isolates assessed as inhibition of microbial growth incubated for 24 hrs by broth microdilution method; type: functional; procedure, shortened: as §1
Staphylococcus warneri = assay: Antibacterial activity against Staphylococcus warneri assessed as inhibition of microbial growth incubated for 18 to 22 hrs by broth microdilution method; type: functional
Procedure, shortened: (§2)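 Broth microdilution in Mueller-Hinton II broth following NCCLS recommendations; compounds dissolved in DMSO.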

Proteus mirabilis = assay: Antibacterial activity against Proteus mirabilis assessed as inhibition of microbial growth incubated for 18 to 22 hrs by broth microdilution method; type: functional; procedure, shortened: as §2
Staphylococcus aureus = assay: Antibacterial activity against Staphylococcus aureus assessed as inhibition of microbial growth incubated for 18 to 22 hrs by broth microdilution method; type: functional; procedure, shortened: as §2
Enterobacter = assay: Antibacterial activity against Enterobacter spp. assessed as inhibition of microbial growth incubated for 18 to 22 hrs by broth microdilution method; type: functional; procedure, shortened: as §2
[1] = Selectivity index, ratio of CC50 for human Hep2 cells to MIC for Candida albicans clinical isolates; type: toxicity; conditions: HEp-2 cells, read-out: Selectivity Index
Procedure, shortened: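 Calculated as Hep2 CC50 (Trypan Blue exclusion, 24 h, 37 °C) divided by MIC against C. albicans.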

[2] = Cytotoxicity against human Hep2 cells assessed as reduction in cell viability incubated for 24 hrs by trypan blue dye exclusion assay; type: cell-based; conditions: HEp-2 cells
Procedure, shortened: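 Hep2 (human laryngeal epidermoid carcinoma) cells were exposed to five concentrations from 0.05 to 100 µg/mL for 24 h at 37 °C, and viability was scored by Trypan Blue exclusion as survival fraction. Controls were medium alone, DMSO-treated cells and 1 mM sodium nitroprusside. CC50 is the mean ± SD of at least three independent experiments.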

Nakaseomyces glabratus = assay: Antifungal activity against Candida glabrata clinical isolates assessed as inhibition of microbial growth incubated for 24 hrs by broth microdilution method; type: functional; procedure, shortened: as §1
Pichia kudriavzevii = assay: Antifungal activity against Candida krusei clinical isolates assessed as inhibition of microbial growth incubated for 24 hrs by broth microdilution method; type: functional; procedure, shortened: as §1
[3] = system: Streptococcus alpha-hemolyticus (Streptococcus sp.); assay: Antibacterial activity against Streptococcus Streptococcus alpha hemolyticus assessed as inhibition of microbial growth incubated for 18 to 22 hrs by broth microdilution method
Enterococcus faecalis = assay: Antibacterial activity against Streptococcus faecalis assessed as inhibition of microbial growth incubated for 18 to 22 hrs by broth microdilution method; type: functional; procedure, shortened: as §2
Klebsiella oxytoca = assay: Antibacterial activity against Klebsiella oxytoca assessed as inhibition of microbial growth incubated for 18 to 22 hrs by broth microdilution method; type: functional; procedure, shortened: as §2
[Candida] sake = Antifungal activity against Candida sake clinical isolates assessed as inhibition of microbial growth incubated for 24 hrs by broth microdilution method; type: functional; conditions: Fermentozyma sake; procedure, shortened: as §1
Candida albicans = assay: Antifungal activity against Candida albicans clinical isolates assessed as inhibition of microbial growth incubated for 24 hrs by broth microdilution method; type: functional; procedure, shortened: as §1
Escherichia coli = assay: Antibacterial activity against Escherichia coli assessed as inhibition of microbial growth incubated for 18 to 22 hrs by broth microdilution method; type: functional; procedure, shortened: as §2

In the case of `CC1CCCC/C1=N/N=C1\NC(=O)CS1` (configuration not stated), the MIC (Candida parapsilosis) is reported as 2 µg/mL, the MIC (Candida tropicalis) is reported as 8 µg/mL and the MIC (Staphylococcus warneri) is reported as at least 256 µg/mL. It also gave an MIC (Proteus mirabilis) of at least 256 µg/mL, an MIC (Staphylococcus aureus) of at least 256 µg/mL and an MIC (Enterobacter) of at least 256 µg/mL. For the same compound, the selectivity ratio [1] was 26, the CC50 at 24 h [2] was 52.6 µg/mL (≈ 233 µM) and the MIC (Nakaseomyces glabratus) was 1 µg/mL. The MIC (Pichia kudriavzevii) was 2 µg/mL, the MIC [3] was at least 256 µg/mL and the MIC (Enterococcus faecalis) was at least 256 µg/mL. It also gave an MIC (Klebsiella oxytoca) of at least 256 µg/mL, an MIC ([Candida] sake) of 2 µg/mL and an MIC (Candida albicans) of 2 µg/mL. It also gave an MIC (Escherichia coli) of at least 256 µg/mL.

`C/C(=N/N=C1\NC(=O)CS1)c1cccs1` showed an MIC (Candida parapsilosis) of 16 µg/mL, an MIC (Candida tropicalis) of 2 µg/mL and an MIC (Staphylococcus warneri) of at least 256 µg/mL. For the same compound, the MIC (Proteus mirabilis) was at least 256 µg/mL, the MIC (Staphylococcus aureus) was at least 256 µg/mL and the MIC (Enterobacter) was at least 256 µg/mL. It also gave a selectivity ratio [1] of over 50, a CC50 at 24 h [2] of over 100 µg/mL and an MIC (Nakaseomyces glabratus) of 1 µg/mL. For the same compound, the MIC (Pichia kudriavzevii) was 8 µg/mL, the MIC [3] was at least 256 µg/mL and the MIC (Enterococcus faecalis) was at least 256 µg/mL. The MIC (Klebsiella oxytoca) was at least 256 µg/mL, the MIC ([Candida] sake) was 16 µg/mL and the MIC (Candida albicans) was 2 µg/mL. The MIC (Escherichia coli) was at least 256 µg/mL.

Compound `C/C(=N/N=C1\NC(=O)CS1)c1ccccn1` has an MIC (Candida parapsilosis) of 16 µg/mL, an MIC (Candida tropicalis) of 1 µg/mL and an MIC (Staphylococcus warneri) of at least 256 µg/mL. The MIC (Proteus mirabilis) was at least 256 µg/mL, the MIC (Staphylococcus aureus) was at least 256 µg/mL and the MIC (Enterobacter) was at least 256 µg/mL. It also gave a selectivity ratio [1] of 28, a CC50 at 24 h [2] of 56.8 µg/mL (≈ 242 µM) and an MIC (Nakaseomyces glabratus) of 1 µg/mL. The MIC (Pichia kudriavzevii) was 8 µg/mL, the MIC [3] was at least 256 µg/mL and the MIC (Enterococcus faecalis) was at least 256 µg/mL. For the same compound, the MIC (Klebsiella oxytoca) was at least 256 µg/mL, the MIC ([Candida] sake) was 16 µg/mL and the MIC (Candida albicans) was 2 µg/mL. For the same compound, the MIC (Escherichia coli) was at least 256 µg/mL.

`C/C(=N/N=C1/SCC(=O)N1Cc1ccccc1)c1cccnc1` gave an MIC (Candida parapsilosis) of 2 µg/mL, an MIC (Candida tropicalis) of 2 µg/mL and an MIC (Staphylococcus warneri) of at least 256 µg/mL. For the same compound, the MIC (Proteus mirabilis) was at least 256 µg/mL, the MIC (Staphylococcus aureus) was at least 256 µg/mL and the MIC (Enterobacter) was at least 256 µg/mL. The selectivity ratio [1] was 18.5, the CC50 at 24 h [2] was 37.4 µg/mL (≈ 115 µM) and the MIC (Nakaseomyces glabratus) was 2 µg/mL. The MIC (Pichia kudriavzevii) was 2 µg/mL, the MIC (Enterococcus faecalis) was at least 256 µg/mL and the MIC (Klebsiella oxytoca) was at least 256 µg/mL. For the same compound, the MIC ([Candida] sake) was 2 µg/mL, the MIC (Candida albicans) was 2 µg/mL and the MIC (Escherichia coli) was at least 256 µg/mL.

Work on `O=C1CS/C(=N/N=C2CCCCC2)N1Cc1ccccc1` yielded an MIC (Candida parapsilosis) of 2 µg/mL, an MIC (Candida tropicalis) of 2 µg/mL and an MIC (Staphylococcus warneri) of at least 256 µg/mL. The MIC (Proteus mirabilis) was at least 256 µg/mL, the MIC (Staphylococcus aureus) was at least 256 µg/mL and the MIC (Enterobacter) was at least 256 µg/mL. For the same compound, the selectivity ratio [1] was 11, the CC50 at 24 h [2] was 22.8 µg/mL (≈ 75.6 µM) and the MIC (Nakaseomyces glabratus) was 2 µg/mL. It also gave an MIC (Pichia kudriavzevii) of 2 µg/mL, an MIC (Enterococcus faecalis) of at least 256 µg/mL and an MIC (Klebsiella oxytoca) of at least 256 µg/mL. It also gave an MIC ([Candida] sake) of 2 µg/mL, an MIC (Candida albicans) of 2 µg/mL and an MIC (Escherichia coli) of at least 256 µg/mL.

In the case of `O=C1CSC(NN=C2CCCC2)=N1`, the MIC (Candida parapsilosis) is reported as 2 µg/mL, the MIC (Candida tropicalis) is reported as 2 µg/mL and the MIC (Staphylococcus warneri) is reported as at least 256 µg/mL. The MIC (Proteus mirabilis) was at least 256 µg/mL, the MIC (Staphylococcus aureus) was at least 256 µg/mL and the MIC (Enterobacter) was at least 256 µg/mL. For the same compound, the selectivity ratio [1] was 11.1, the CC50 at 24 h [2] was 22.2 µg/mL (≈ 113 µM) and the MIC (Nakaseomyces glabratus) was 2 µg/mL. It also gave an MIC (Pichia kudriavzevii) of 2 µg/mL, an MIC [3] of at least 256 µg/mL and an MIC (Enterococcus faecalis) of at least 256 µg/mL. It also gave an MIC (Klebsiella oxytoca) of at least 256 µg/mL, an MIC ([Candida] sake) of 2 µg/mL and an MIC (Candida albicans) of 2 µg/mL. The MIC (Escherichia coli) was at least 256 µg/mL.

Compound `Clc1ccccc1C(c1ccccc1)(c1ccccc1)n1ccnc1` [CLOTRIMAZOLE] has an MIC (Candida parapsilosis) of 2 µg/mL, an MIC (Candida tropicalis) of 2 µg/mL and a selectivity ratio [1] of 19. It also gave a CC50 at 24 h [2] of 38.8 µg/mL (≈ 113 µM), an MIC (Nakaseomyces glabratus) of 2 µg/mL and an MIC (Pichia kudriavzevii) of 2 µg/mL. It also gave an MIC ([Candida] sake) of 2 µg/mL and an MIC (Candida albicans) of 2 µg/mL.

Source: ChEMBL document CHEMBL4190362, “Synthesis, biological evaluation and quantitative structure-active relationships of 1,3-thiazolidin-4-one derivatives. A promising chemical scaffold endowed with high antifungal potency and low cytotoxicity” (Eur J Med Chem, 2017)
